Laboratory results taken from ChEMBL document CHEMBL1138049, “Evaluation of small-molecule modulators of the luteinizing hormone/choriogonadotropin and thyroid stimulating hormone receptors: structure-activity relationships and selective binding patterns” (J Med Chem, 2006).

How the values were obtained:
[1] = biological target: Thyrotropin receptor (Homo sapiens) (UniProt P16473); assay: Agonist activity at TSHR expressed in HEK293 EM cells measured by intracellular cAMP accumulation relative to TSH; assay type: functional, cell-based
Summary of the method: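 Human TSHR stably expressed in HEK 293 EM cells, cultured 48 h, then incubated 1 h in serum-free DMEM with 1 mM IBMX and compound (0-100 µM) at 5% CO₂. Lysates assayed for cAMP by enzyme immunoassay. […] Maximal response expressed as % of bovine TSH response, reference 100 mU/mL. Two independent experiments in duplicate.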

[2] = biological target: Lutropin-choriogonadotropic hormone receptor (Homo sapiens) (UniProt P22888); assay: Agonist activity at LHCGR expressed in HEK293 EM cells measured by intracellular cAMP accumulation relative to LH; assay type: functional, cell-based
Summary of the method: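 Human LHCGR stably expressed in HEK 293 EM cells, cultured 48 h, then incubated 1 h in serum-free DMEM with 1 mM IBMX and compound (0-100 µM) at 5% CO₂. Cells were lysed and cAMP measured by enzyme immunoassay. […] Efficacy is % of maximal response to human LH (1000 ng/ml). Two independent experiments, each in duplicate.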

Lutropin-choriogonadotropic hormone receptor (Homo sapiens), sequence (P22888 whole entry): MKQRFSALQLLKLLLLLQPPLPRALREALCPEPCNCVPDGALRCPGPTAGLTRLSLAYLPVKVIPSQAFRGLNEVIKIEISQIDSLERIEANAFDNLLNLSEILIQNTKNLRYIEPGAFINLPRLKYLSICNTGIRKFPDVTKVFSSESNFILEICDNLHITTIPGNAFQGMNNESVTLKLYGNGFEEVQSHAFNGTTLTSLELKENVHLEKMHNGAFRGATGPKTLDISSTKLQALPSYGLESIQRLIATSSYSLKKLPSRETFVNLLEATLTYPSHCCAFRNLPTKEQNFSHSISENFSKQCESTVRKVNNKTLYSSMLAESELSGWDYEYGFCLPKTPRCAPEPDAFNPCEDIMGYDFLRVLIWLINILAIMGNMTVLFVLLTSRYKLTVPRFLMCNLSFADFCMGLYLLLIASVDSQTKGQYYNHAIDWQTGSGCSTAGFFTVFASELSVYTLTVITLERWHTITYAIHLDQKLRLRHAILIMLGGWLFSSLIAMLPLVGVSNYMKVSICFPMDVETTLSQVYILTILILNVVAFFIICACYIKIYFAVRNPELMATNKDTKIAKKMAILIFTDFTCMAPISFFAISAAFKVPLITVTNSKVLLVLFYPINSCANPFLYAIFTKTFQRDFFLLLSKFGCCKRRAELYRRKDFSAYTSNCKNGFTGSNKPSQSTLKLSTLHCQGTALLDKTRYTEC
Thyrotropin receptor (Homo sapiens), sequence (P16473 whole entry): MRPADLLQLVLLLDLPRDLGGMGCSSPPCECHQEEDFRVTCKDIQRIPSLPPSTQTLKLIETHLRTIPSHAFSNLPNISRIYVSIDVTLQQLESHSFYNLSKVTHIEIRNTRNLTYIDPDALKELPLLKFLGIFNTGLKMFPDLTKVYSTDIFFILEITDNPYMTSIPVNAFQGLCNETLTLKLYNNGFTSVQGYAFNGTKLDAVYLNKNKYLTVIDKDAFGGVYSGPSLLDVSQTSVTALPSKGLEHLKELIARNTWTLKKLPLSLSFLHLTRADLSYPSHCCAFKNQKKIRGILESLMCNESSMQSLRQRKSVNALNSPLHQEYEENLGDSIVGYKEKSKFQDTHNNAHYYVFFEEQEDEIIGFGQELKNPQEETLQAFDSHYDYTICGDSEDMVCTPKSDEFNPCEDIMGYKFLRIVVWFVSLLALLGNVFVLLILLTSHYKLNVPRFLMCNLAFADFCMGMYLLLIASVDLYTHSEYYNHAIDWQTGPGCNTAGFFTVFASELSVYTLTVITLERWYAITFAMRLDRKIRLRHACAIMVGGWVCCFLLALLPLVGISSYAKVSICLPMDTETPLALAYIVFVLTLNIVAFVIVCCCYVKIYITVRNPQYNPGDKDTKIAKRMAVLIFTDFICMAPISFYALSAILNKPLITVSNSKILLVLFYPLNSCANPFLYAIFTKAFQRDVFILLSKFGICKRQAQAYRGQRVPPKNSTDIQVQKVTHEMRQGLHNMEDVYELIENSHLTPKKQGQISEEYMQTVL

SMILES	Efficacy [1] [%]	Efficacy [2] [%]
COc1cccc(-c2nc(SC)nc3sc(C(=O)NNC(C)(C)C)c(N)c23)c1	6.4	6
CSc1nc(-c2cccc(F)c2)c2c(N)c(C(=O)NC(C)(C)C)sc2n1	8.1	–
CCNC(=O)c1sc2nc(SC)nc(-c3cccc(OC)c3)c2c1N	2.3	26.9
COc1cccc(-c2nc(SC)nc3sc(C(=O)NC(C)(C)C)c(N)c23)c1F	–	46.3
COc1cccc(-c2nc(SC)nc3sc(C(=O)NCCO)c(N)c23)c1	2.9	20.5
COc1cccc(-c2nc(SC)nc3sc(C(=O)NCCc4ccccc4)c(N)c23)c1	4.3	25.6
COc1cccc(-c2nc(SC)nc3sc(C(=O)NC(C)(C)C)c(N)c23)c1OC	3	50.1
COc1cccc(-c2nc(SC)nc3sc(C(=O)N(C)C(C)(C)C)c(N)c23)c1	3.6	47.8
COc1cccc(-c2nc(SC)nc3sc(C(=O)OC(C)(C)C)c(N)c23)c1	–	23.8
COc1cccc(-c2nc(SC)nc3sc(C(=O)NC(C)(C)C)c(N)c23)c1	23.4	45.8
COc1cccc(-c2nc(SC)nc3sc(C(=O)NCC#N)c(N)c23)c1	3.6	20.3

Second part, the molecule after the results:

Efficacy [1] [%]	Efficacy [2] [%]	SMILES
1.9	2.4	COc1cccc(-c2nc(SC)nc3sc(C(=O)NNC(=O)OC(C)(C)C)c(N)c23)c1
3	7.8	COc1cccc(-c2nc(SC)nc3sc(C(=O)NCc4ccccc4)c(N)c23)c1
6.1	8.5	COc1cccc(-c2nc(SC)nc3sc(C(=O)NN)c(N)c23)c1
1.5	4.2	CCOC(=O)c1sc2nc(SC)nc(-c3cccc(OC)c3)c2c1N
11.2	63.9	CSc1nc(-c2cccc(O)c2)c2c(N)c(C(=O)NC(C)(C)C)sc2n1
4	11	COc1cccc(-c2nc(SC)nc3sc(C(=O)N(C)C)c(N)c23)c1
